The values that follow come from ChEMBL document CHEMBL3526015, “Metabolism of the c-Fos/activator protein-1 inhibitor T-5224 by multiple human UDP-glucuronosyltransferase isoforms” (Drug Metab Dispos, 2011).

Molecules are shown by their SMILES.

What all share (type): ADME
For data set [1], the target named is T1, UDP-glucuronosyltransferase 1A8 (Homo sapiens, UniProt Q9HAW9).
T1 sequence (Q9HAW9 whole entry): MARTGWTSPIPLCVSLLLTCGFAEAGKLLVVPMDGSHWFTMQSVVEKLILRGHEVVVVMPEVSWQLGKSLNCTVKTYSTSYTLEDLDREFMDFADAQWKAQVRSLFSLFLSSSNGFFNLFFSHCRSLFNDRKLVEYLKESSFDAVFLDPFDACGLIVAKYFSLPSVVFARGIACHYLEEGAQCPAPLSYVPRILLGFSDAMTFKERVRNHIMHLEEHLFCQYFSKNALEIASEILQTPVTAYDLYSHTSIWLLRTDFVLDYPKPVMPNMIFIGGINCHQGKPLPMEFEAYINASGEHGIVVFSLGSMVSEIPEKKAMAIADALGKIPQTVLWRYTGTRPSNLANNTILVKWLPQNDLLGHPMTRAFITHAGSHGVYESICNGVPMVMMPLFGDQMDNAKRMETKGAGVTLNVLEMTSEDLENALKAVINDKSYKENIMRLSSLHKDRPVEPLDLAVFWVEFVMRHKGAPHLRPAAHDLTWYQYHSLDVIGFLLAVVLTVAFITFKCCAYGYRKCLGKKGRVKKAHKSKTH
The experiment in a line: Substrate inhibition of human UGT1A8-mediated T-5224 hydroxyl O-glucuronide formation after 10 to 60 mins in presence of UDP-glucuronic acid by HPLC method. The gist of the method:
(§1)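 Recombinant human UGT1A1, UGT1A3 or UGT1A8 from baculovirus-infected insect cells (0.1 mg protein/mL) in 50 mM Tris-HCl pH 7.5, 8 mM MgCl2, alamethicin, 2% DMSO. T-5224 at 1–50 μM with 2 mM UDPGA for 60 min at 37°C. HPLC with UV at 290 nm. Triplicates fitted to a substrate-inhibition model. kcat uses UGT content quantified by immunoblot against recombinant UGT1A1/UGT2B4 standards.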

The subject of data set [2] is Liver microsome. The data set is described as follows: Drug metabolism in human liver microsomes assessed as T-5224 acyl O-glucuronide formation at 10 uM after 10 mins in presence of beta-estradiol by HPLC method. Put shortly: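 Pooled human liver microsomes or recombinant UGT1A1 were incubated with 10 μM T-5224, 2 mM UDPGA and β-estradiol at 0–500 μM (2% DMSO), in Tris-HCl/MgCl2/alamethicin buffer. Incubation was 10 min (liver microsomes) or 60 min (UGT1A1) at 37°C. G2/G3 were read by HPLC at 290 nm, as mean ± SD, n = 3.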
On the technique in general: Liver microsomes are vesicles of endoplasmic reticulum, rich in cytochrome P450 enzymes.

Data set [3] addresses T2, UDP-glucuronosyltransferase 1A1 (Homo sapiens, UniProt P22309).
T2 sequence (P22309 whole entry): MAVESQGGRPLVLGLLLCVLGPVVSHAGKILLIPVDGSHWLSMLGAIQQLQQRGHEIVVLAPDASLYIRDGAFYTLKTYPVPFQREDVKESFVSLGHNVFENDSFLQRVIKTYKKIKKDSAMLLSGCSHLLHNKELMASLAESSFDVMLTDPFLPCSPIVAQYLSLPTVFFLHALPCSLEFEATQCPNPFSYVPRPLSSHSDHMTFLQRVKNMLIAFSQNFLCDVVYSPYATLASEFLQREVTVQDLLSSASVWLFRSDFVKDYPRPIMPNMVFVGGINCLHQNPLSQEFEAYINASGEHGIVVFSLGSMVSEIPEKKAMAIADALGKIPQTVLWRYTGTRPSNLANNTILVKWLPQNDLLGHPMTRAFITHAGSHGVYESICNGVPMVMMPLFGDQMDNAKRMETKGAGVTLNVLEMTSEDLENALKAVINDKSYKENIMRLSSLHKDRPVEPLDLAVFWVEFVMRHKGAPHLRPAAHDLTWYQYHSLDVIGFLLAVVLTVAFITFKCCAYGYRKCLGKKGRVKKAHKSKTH
The data set is described as follows: Drug metabolism assessed as Vmax/Km ratio for human UGT1A1-mediated T-5224 acyl O-glucuronide formation per mg protein after 10 to 60 mins in presence of UDP-glucuronic acid by HPLC method. The note with it: recombinant enzyme. The gist of the method: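 Kinetics used recombinant UGT1A1, 1A3 or 1A8 (0.1 mg protein/mL) with T-5224 at 1–50 μM, 2 mM UDPGA and 60 min at 37°C, in triplicate. G2/G3 were measured by HPLC at 290 nm and fitted to a substrate-inhibition model (Vmax, Km, Ksi). UGT content was quantified by immunoblot, and kcat = Vmax/E0 was derived from it.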

The target of data set [4] is T3, UDP-glucuronosyltransferase 1A3 (Homo sapiens, UniProt P35503).
T3 sequence (P35503 whole entry): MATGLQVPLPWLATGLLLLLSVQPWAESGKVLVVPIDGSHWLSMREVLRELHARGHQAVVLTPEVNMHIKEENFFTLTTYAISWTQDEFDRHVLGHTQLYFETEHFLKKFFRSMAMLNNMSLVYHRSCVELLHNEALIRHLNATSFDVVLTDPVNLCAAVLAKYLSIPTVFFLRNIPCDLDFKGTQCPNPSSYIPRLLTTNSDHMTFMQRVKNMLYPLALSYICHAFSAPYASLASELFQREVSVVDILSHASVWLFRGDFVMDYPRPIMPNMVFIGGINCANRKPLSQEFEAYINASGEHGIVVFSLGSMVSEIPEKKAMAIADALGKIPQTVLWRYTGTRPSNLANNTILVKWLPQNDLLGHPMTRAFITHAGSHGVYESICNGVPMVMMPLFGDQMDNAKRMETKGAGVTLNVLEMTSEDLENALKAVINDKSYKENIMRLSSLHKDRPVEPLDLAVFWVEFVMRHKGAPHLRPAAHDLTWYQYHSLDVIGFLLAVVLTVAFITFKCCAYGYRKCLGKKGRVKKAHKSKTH
The experiment in a line: Substrate inhibition of human UGT1A3-mediated T-5224 acyl O-glucuronide formation after 10 to 60 mins in presence of UDP-glucuronic acid by HPLC method. The gist of the method:
as §1

For data set [5], the target named is T2, UDP-glucuronosyltransferase 1A1. The data set is described as follows: Substrate inhibition of human UGT1A1-mediated T-5224 hydroxyl O-glucuronide formation after 10 to 60 mins in presence of UDP-glucuronic acid by HPLC method. Put shortly:
as §1

Data set [6] relates to Liver microsome. The data set is described as follows: Drug metabolism in pooled human liver microsomes assessed as T-5224 acyl O-glucuronide formation at 10 uM after 10 mins by HPLC method. The gist of the method: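 T-5224 at 10 μM incubated for 10 min at 37°C with UDPGA (2 mM) in pooled liver (0.5 mg protein/mL) or intestinal (0.25 mg protein/mL) microsomes. Buffer was 50 mM Tris-HCl pH 7.5 with 8 mM MgCl2 and alamethicin, after 5 min preincubation. Stopped with acetonitrile; glucuronides quantified by HPLC at 290 nm.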

Data set [7] has as its target Cytochrome P450 3A4 (Homo sapiens, UniProt P08684). The experiment in a line: Drug metabolism assessed as human CYP3A4-mediated metabolite formation at 2 uM after 30 mins by HPLC method. The note with it: recombinant enzyme, 0.5 h. Put shortly: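 Each recombinant human P450 was used at 50 pmol/mL with an NADPH-generating system and 2 μM 14C-T-5224 (0.5% DMSO final). Buffer was 100 mM Tris-HCl pH 7.5, except 100 mM potassium phosphate pH 7.4 for CYP2A6 and CYP2C9*1. Incubation ran 30 min at 37°C and was stopped with acetonitrile/methanol. Radioactive metabolite peaks were detected by C18 HPLC.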

Chain of Cytochrome P450 3A4 (P08684 whole entry): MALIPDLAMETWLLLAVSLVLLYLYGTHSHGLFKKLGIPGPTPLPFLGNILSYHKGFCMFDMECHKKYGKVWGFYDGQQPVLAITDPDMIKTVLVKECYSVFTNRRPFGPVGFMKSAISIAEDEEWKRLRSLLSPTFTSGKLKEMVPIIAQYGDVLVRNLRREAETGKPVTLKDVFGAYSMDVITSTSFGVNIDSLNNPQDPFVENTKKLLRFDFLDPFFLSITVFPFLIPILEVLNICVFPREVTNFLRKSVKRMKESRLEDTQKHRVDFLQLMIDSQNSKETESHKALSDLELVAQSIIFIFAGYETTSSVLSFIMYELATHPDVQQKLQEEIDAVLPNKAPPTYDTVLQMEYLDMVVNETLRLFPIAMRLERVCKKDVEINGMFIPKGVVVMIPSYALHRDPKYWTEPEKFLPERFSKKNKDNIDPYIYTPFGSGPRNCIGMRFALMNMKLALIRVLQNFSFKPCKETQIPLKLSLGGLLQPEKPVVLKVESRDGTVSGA

As for `O=C(O)CCc1cc(C(=O)c2ccc(OC3CCCC3)cc2O)ccc1OCc1ccc2c(O)noc2c1`, the Ki was 3.64 µM in data set [1], 13.5 µM in data set [4] and 4.67 µM in data set [5]. The Drug metabolism result is listed as “metabolite_not_detected” in data set [2], “metabolite_detected” in data set [6] and “metabolite_not_detected” in data set [7]. The Vmax/Km in data set [3] worked out at 83.9 µL/min.
